The term viability denotes a read-out of living cells in per cent, often relative to untreated cells. For orientation: inhibition means the change of the read-out against control, counted positive when it falls.

Values without a mark were called inactive. Records with an inconclusive call do not appear. Activity calls are given as the source filed them.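 How the source made its calls, unless noted: active means inhibition over a set limit, the all-compound mean plus 3 SD, in both replicate runs; inconclusive means over that limit in just one replicate run; inactive means at or under that limit in both runs.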

The nature of assay [1]: S. cerevisiae growth inhibition in permissive medium (OD615), pilot counter-assay for S. cerevisiae lifespan shortening project, permissive growth control (AID 705;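 active means growth inhibition above 25% in both replicates, a cutoff set 3 SD above the mean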). The settings on record: OD615, 24 h, at 10 µM, hits give high values. The gist of the method:
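System: Engineered DeaD yeast | Buffer or medium: SC raffinose/galactose permissive medium | Incubation: Cells pre-grown 4 h, then 24 h compound exposure, 30 °C humidified | Measured by: Absorbance (optical density) at 615 nm | Read-out: Reduction in yeast growth (OD615)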

Assay [2] is described as follows: S. cerevisiae growth inhibition in restrictive medium, OD615, pilot screen, restrictive growth control, yeast lifespan reduction project (AID 706;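 active means growth inhibition above a set limit, 3 SD over mean compound inhibition, in both replicates, cut at about 43% in these data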;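 further: modified DeaD lifespan yeast strain shifted to restrictive glucose medium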). The settings on record: OD615, 48 h, at 10 µM, hits give high values. An outline of the steps:
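Material: modified S. cerevisiae; Medium: glucose-based CSMM-D restrictive medium; Compound dosing: one concentration, 10 µM final, 0.25% DMSO; Incubation: 48 h compound exposure at 30 °C; Measured by: OD615.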

Assay [3] in a line: doxorubicin toxicity protection in MRP-1 cells – H69AR cells, CellTiter-Glo, duplicate, MRP-1 activator project, pilot screen (AID 807;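 active means viability increase at or above a cutoff of the median across tested compounds plus 3 SD, cut at about 8.5% in these data, passing the limit was not always enough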;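 further: compound pretreatment 18-22 h then 72 h combined with doxorubicin; 0% = doxorubicin alone and 100% = vehicle without doxorubicin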). The settings on record: H69AR viability with doxorubicin, CellTiter-Glo luminescence; at 10 µM; hits give high values. A general note: Cellular ATP, detected with luciferase, serves as a proxy for viable cell number.
Assay [4] can be described thus: viability of HCT116 without oncogenic beta-catenin – human colon tumor cells, pilot screen (AID 823;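 active means cell viability at or below a set limit in both duplicate runs, the limit being the all-compound median minus 4 SD, cut at about 23% in these data, passing the limit was not always enough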;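 further: 0% = wells killed by 20 µM Hyamine and 100% = untreated DMSO cell wells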). The note with it: HCT116 beta-catenin knockout viability, CellTiter-Glo, 60 h; at 10 µM; hits give low values.
A short description of assay [5]: viability of PTEN-null HCT116 cells – cell-based, HCT116 clonal line, CellTiter-Glo, pilot screen (AID 824;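 active means viability at or below 27.92% in each of two runs, the all-compound median minus 4 SD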;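 further: 0% = 20 µM Hyamine control and 100% = vehicle cell control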). The settings on record: HCT116 PTEN-deleted viability, 60 h, at 10 µM, hits give low values.
The nature of assay [6]: RAM pathway blockade in budding yeast – dse1pr::URA3 reporter, 5-FOA selection, pilot screen (AID 869).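 Further: 0% = DMSO wells with no growth and 100% = 10 µM 1-NA-PP1 with full growth; RAM network block rescues cells from 5-FOA so hits raise OD615 growth.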 The note with it: S. cerevisiae dse1pr::URA3 5-FOA growth, OD615, 2 d; at 10 µM; hits give high values; strain carries analog-sensitive mutant Cbk1 kinase.
Assay [7] can be described thus: RAM signaling pathway blockade in yeast – S. cerevisiae, Pdr1DBD-CYC8 efflux-inhibited sensitized strain, primary screen (AID 1298;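 active means RAM network inhibition above 8.4% in each of two replicates, 3 SD over the compound average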;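 further: 0% = DMSO untreated cells without growth and 100% = 10 µM 1-NA-PP1 full growth; higher means more yeast growth rescued from 5-FOA killing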). The settings on record: S. cerevisiae cbk1-as DSE1-URA3 strain, 5-FOA growth OD615, 2 d; at 50 µM; hits give high values.

Turning to `COC(=O)c1sccc1NC(=O)c1ccc(Br)o1`, the results for the growth inhibition in assay [1] and in assay [2] were 12.1% and 11.3%, respectively. Also, in assay [3], the viability increase is -6.77%. For the same molecule, the viability in assay [4] was 78.5%; in assay [5], 72.2%. In addition, the inhibition in assay [6] was 2.2%. In assay [7], the RAM network inhibition was 7.41%.
Turning to `O=C1c2ccccc2C(Nc2ccc3c(c2)OCCO3)N1Cc1ccccc1` (stereo unspecified), the growth inhibition was -4.61% in assay [1] and 8.43% in assay [2]. For the same molecule, the viability increase in assay [3] was -1.12%. Further, the viability in assay [4] was 88.7%; in assay [5], 80.9%. In assay [6], the inhibition is 0.61%. Further, in assay [7], the RAM network inhibition is 2.3%.
`CCN1C(=O)N(CC)C(O)(c2ccccc2)C1(O)c1ccccc1` (stereo unspecified): the growth inhibition in assay [1] is -12.7%; in assay [2], -8.41%. In addition, in assay [3], the viability increase is -2.16%. For the same molecule, the viability in assay [4] is 97.1%; in assay [5], 94.8%. Also, the inhibition in assay [6] was 2.12%. Further, the RAM network inhibition in assay [7] was 6.55%.
In the case of `CCn1cc(Br)c(C(=O)Nc2ccc(F)c(Cl)c2)n1`, the growth inhibition in assay [1] was 0.5%; in assay [2], -5.7%. In addition, the viability increase in assay [3] was -3.96%. Also, the viability in assay [4] is 84.1%; in assay [5], 80.6%. Moreover, the inhibition in assay [6] was -0.565%. Moreover, the RAM network inhibition in assay [7] was -0.16%.
With `O=C(Nc1ccccc1C(=O)N1CCN(Cc2ccccc2)CC1)c1ccccn1`, the growth inhibition in assay [1] is -4.94%; in assay [2] it was -10.1%. Besides, the viability increase in assay [3] is -2.39%. The viability in assay [4] is 93.3%; in assay [5] it was 96.2%. Moreover, in assay [6], the inhibition was -0.045%. The RAM network inhibition in assay [7] was 6.33%.
As for `O=c1oc2c3c4c(cc2c2c1CCC2)OCCN4CCC3`, the figures for the growth inhibition in assay [1] and in assay [2] were -8.18% and -0.795%, respectively. Moreover, the viability increase in assay [3] is -7.31%. In addition, the figures for the viability in assay [4] and in assay [5] were 58.3% and 67.3%, respectively. Moreover, the inhibition in assay [6] was 0.055%. In addition, the RAM network inhibition in assay [7] was 5.48%.
With `COc1ccc(OC)c(N(CC(=O)Nc2ccc3c(c2)OCCO3)S(C)(=O)=O)c1`, the growth inhibition is -6.81% in assay [1] and -3.32% in assay [2]. Moreover, in assay [3], the viability increase is -2.52%. The viability in assay [4] is 92.4%; in assay [5] it was 89.8%. Besides, the inhibition in assay [6] was 0.825%. Also, the RAM network inhibition in assay [7] is 3.49%.
As for `CN1C[N+]([O-])=C(c2ccccc2)C1(C)C`, the growth inhibition is -1.95% in assay [1] and -8.32% in assay [2]. For the same molecule, the viability increase in assay [3] was -2.64%. Also, the viability is 98.7% in assay [4] and 91.2% in assay [5]. The inhibition in assay [6] is 0.69%. In assay [7], the RAM network inhibition was 1.81%.
For the molecule `COc1ccc(S(=O)(=O)Cc2ccc(C(=O)NCc3ccc(F)cc3)o2)cc1`, the growth inhibition in assay [1] was -13.6%; in assay [2] it was -14.1%. Also, the viability increase in assay [3] was -0.39%. Besides, the viability in assay [4] was 92.2%; in assay [5] it was 87.5%. Besides, the inhibition in assay [6] was 0.735%. For the same molecule, the RAM network inhibition in assay [7] is 2.4%.
`Cn1c(=O)c2c(nc(OCc3ccccc3)n2C)n(C)c1=O`: the growth inhibition was -2.8% in assay [1] and -0.39% in assay [2]. For the same molecule, the viability increase in assay [3] was 3.09%. The viability is 100% in assay [4] and 98.3% in assay [5]. The inhibition in assay [6] was -0.115%. In assay [7], the RAM network inhibition was 0.26%.
Turning to `N=c1oc2ccccc2cc1-c1nc2ccccc2c(=O)[nH]1`, the values for the growth inhibition in assay [1] and in assay [2] were 2.5% and 1.96%, respectively. The viability increase in assay [3] is 2.52%. The results for the viability in assay [4] and in assay [5] were 94.3% and 96.3%, respectively. For the same molecule, the inhibition in assay [6] is 2%. Moreover, the RAM network inhibition in assay [7] was 4.24%.
Regarding `COc1ccc(NC(=O)Nc2cccc(C)n2)cc1`, the growth inhibition was 6.65% in assay [1] and 21.5% in assay [2]. Moreover, the viability increase in assay [3] was -1.44%. Besides, the figures for the viability in assay [4] and in assay [5] were 100% and 88.4%, respectively. Besides, the inhibition in assay [6] was 0.5%. Also, the RAM network inhibition in assay [7] was 3.92%.
For the molecule `Cc1cc(C)nc(N(C#N)Cc2ccccc2Cl)n1`, the growth inhibition was -8.69% in assay [1] and 4.5% in assay [2]. In addition, the viability increase in assay [3] is -3.71%. Also, the viability in assay [4] was 99.7%; in assay [5], 95.5%. For the same molecule, the inhibition in assay [6] was 1.48%. Besides, the RAM network inhibition in assay [7] is -0.21%.
With `CCCCN=C(C)c1c(O)c2ccccc2oc1=O`, the growth inhibition in assay [1] was -2.92%; in assay [2] it was 5.07%. In addition, the viability increase in assay [3] is -1.49%. In addition, the viability in assay [4] is 102%; in assay [5], 95.9%. In addition, the inhibition in assay [6] is 0.01%. Further, in assay [7], the RAM network inhibition was -2%.
Take `Cc1ccc(-c2nc(CSCC(=O)N3CCN(c4ccccn4)CC3)c(C)o2)cc1`: the results for the growth inhibition in assay [1] and in assay [2] were -5.27% and 15.5%, respectively. In addition, in assay [3], the viability increase is -2.65%. Besides, the results for the viability in assay [4] and in assay [5] were 20.3% (active) and 44.5%, respectively. In assay [6], the inhibition was 1.56%. In addition, the RAM network inhibition in assay [7] was -0.57%.
`CC(c1ccccc1)N1CNc2c(c(=O)n(C)c(=O)n2C)C1` (stereo unspecified): the values for the growth inhibition in assay [1] and in assay [2] were -8.04% and 2.52%, respectively. Further, in assay [3], the viability increase is -1.82%. Moreover, the viability is 94.3% in assay [4] and 92.2% in assay [5]. In addition, the inhibition in assay [6] is 0.02%. Further, the RAM network inhibition in assay [7] is 0.77%.
For the molecule `COc1ccc(C2C(C(=O)Nc3ccccc3OC)=C(C)Nc3ncnn32)cc1` (stereo unspecified), the results for the growth inhibition in assay [1] and in assay [2] were -18.5% and 6.38%, respectively. For the same molecule, the viability increase in assay [3] is -3.68%. Moreover, the viability in assay [4] was 99.2%; in assay [5] it was 94.4%. Moreover, in assay [6], the inhibition was 1.78%. For the same molecule, in assay [7], the RAM network inhibition is -2.3%.
Take `Cc1ccc(O)c(-c2cc(C(F)(F)C(F)F)nc(-c3ccccc3)n2)c1`: the growth inhibition in assay [1] is -21.9%; in assay [2], -10.4%. In assay [3], the viability increase is -5.33%. Besides, the results for the viability in assay [4] and in assay [5] were 66.7% and 73%, respectively. The inhibition in assay [6] is 2.58%. Moreover, the RAM network inhibition in assay [7] is 7.06%.

Values taken from PubChem BioAssay.
